According to ChEMBL document CHEMBL3739420, “Benzoxazolone Carboxamides as Potent Acid Ceramidase Inhibitors: Synthesis and Structure-Activity Relationship (SAR) Studies” (J Med Chem, 2015):
Activity calls are given as the source filed them. The calls are words filed in the database; no cut-off is given here.

Columns and labels:
[1] = Stability in 1 % DMSO containing phosphate-buffered solution assessed as half life at 10 uM at pH 7.4 under shaking by UPLC method; type: physicochemical; details: for half-life at 10 µM: phosphate-buffered solution, pH 7.4; for t1/2: buffer, pH 7.4, 10 µM
Summary of the method: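 Compound incubated at 10 μM in PBS pH 7.4; half-life derived by fitting the decay profile.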

[2] = Chemical stability in AC assay buffer at 10 uM at pH 4.5 under shaking by UPLC method; type: physicochemical; details: pH 4.5, 10 µM
Acid ceramidase = target: T1, Acid ceramidase (Homo sapiens, UniProt Q13510); experiment: Inhibition of recombinant human acid ceramidase expressed in HEK293 cells using N-[(1S,2R)-2-hydroxy-1-(hydroxymethyl)-4-(2-oxochromen-7-yl)-oxybutyl]dodecanamide substrate preincubated for 10 mins; type: cell-based
T1 sequence (Q13510 whole entry): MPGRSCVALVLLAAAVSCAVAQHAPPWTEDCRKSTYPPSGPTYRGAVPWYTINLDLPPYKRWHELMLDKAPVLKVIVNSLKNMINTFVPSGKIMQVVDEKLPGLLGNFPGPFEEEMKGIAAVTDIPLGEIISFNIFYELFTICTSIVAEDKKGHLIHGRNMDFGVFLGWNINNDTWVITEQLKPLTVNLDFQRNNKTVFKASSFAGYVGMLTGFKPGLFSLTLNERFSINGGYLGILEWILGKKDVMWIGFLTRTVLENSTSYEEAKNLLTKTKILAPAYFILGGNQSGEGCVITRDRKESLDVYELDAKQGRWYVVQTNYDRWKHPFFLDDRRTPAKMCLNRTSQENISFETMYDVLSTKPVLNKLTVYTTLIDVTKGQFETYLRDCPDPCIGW
Summary of the method: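 AC-enriched lysosomal lysate from HEK293 cells stably expressing human AC, preincubated 10 min with compound. Coumarin-linked dodecanamide substrate then added at 5 μM final and incubated 3 h at 37 °C. Reaction stopped with MeOH, then NaIO4 at pH 10.6 for 2 h at 37 °C in the dark; umbelliferone fluorescence read at 355/460 nm. IC50 from nonlinear regression; mean of ≥2 determinations.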

[3] = target: T2, Acid ceramidase (Homo sapiens) (UniProt Q13510); experiment: Inhibition of recombinant human acid ceramidase expressed in HEK293 cells at 5 uM using N-[(1S,2R)-2-hydroxy-1-(hydroxymethyl)-4-(2-oxochromen-7-yl)-oxybutyl]dodecanamide substrate preincubated for 10 mins; type: cell-based
T2 sequence (whole entry): T1 sequence (Q13510 whole entry)

Mus musculus [4] = experiment: Inhibition of acid ceramidase in C57BL/6 mouse cerebral cortex assessed as changes in sphingolipid level at 10 mg/kg, ip by LC-MS method; type: functional, organism-based
Mus musculus [5] = experiment: Inhibition of acid ceramidase in C57BL/6 mouse cerebral cortex at 10 mg/kg, ip after 24 hrs by bicinchoninic acid based protein assay; type: functional, organism-based
Summary of the method: (§1)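 Male C57BL/6 mice dosed ip at 10 mg/kg in 15% PEG/15% Tween-80/70% saline; lung and cerebral cortex collected 30 min–24 h after dosing. Lysosomal extracts were prepared by sonication and differential centrifugation, then incubated at pH 4.5 with 50 μM C12-ceramide for 1 h at 37 °C. Lauric acid product measured by UPLC–MS with an internal standard; activity expressed as % of vehicle; n = 6.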

Mus musculus [6] = experiment: Inhibition of acid ceramidase in C57BL/6 mouse lung assessed as decrease in sphingosine-1-phosphate level at 10 mg/kg, ip after 3 hrs by LC-MS method; type: functional, organism-based
Mus musculus [7] = experiment: Inhibition of acid ceramidase in C57BL/6 mouse lung assessed as increase in ceramide level at 10 mg/kg, ip upto 6 hrs by LC-MS method; type: functional, organism-based
Mus musculus [8] = experiment: Inhibition of acid ceramidase in C57BL/6 mouse lung assessed as decrease in sphingosine level at 10 mg/kg, ip after 3 hrs by LC-MS method; type: functional, organism-based
Mus musculus [9] = experiment: Inhibition of acid ceramidase in C57BL/6 mouse lung at 10 mg/kg, ip after 24 hrs by bicinchoninic acid based protein assay; type: functional, organism-based; summary of the method: as §1
Mus musculus [10] = experiment: Inhibition of acid ceramidase in C57BL/6 mouse lung assessed as increase in dihydroceramide level at 10 mg/kg, ip upto 6 hrs by LC-MS method; type: functional, organism-based

| Compound | half-life at 10 µM [1] [h] | IC50 (Acid ceramidase; read-out: IC50) [nM] | also measured |
| --- | --- | --- | --- |
| O=C(NCCCCc1ccccc1)n1c(=O)oc2cc(Cl)c(Cl)cc21 | 0.917 |  |  |
| O=C(c1ccccc1)c1ccc2c(c1)oc(=O)n2C(=O)NCCCCc1ccccc1 | 1.63 |  | Stability [2]: Stable |
| Cc1ccc(CCCCNC(=O)n2c(=O)oc3ccccc32)cc1 |  | 25 |  |
| CN(CCNC(=O)n1c(=O)oc2ccccc21)Cc1ccccc1 |  |  | inhibition [3]: inactive |
| O=C(NCCCCCCc1ccccc1)n1c(=O)oc2ccccc21 |  | 51 |  |
| O=C(NCCSCc1ccccc1)n1c(=O)oc2ccccc21 |  | 65 |  |
| O=C(NCCCCc1cccs1)n1c(=O)oc2ccccc21 |  | 37 |  |
| COc1ccc(-c2ccc3oc(=O)n(C(=O)NCCCCc4ccccc4)c3c2)cc1 | 2.93 | 67 |  |
| O=C(NCCCCc1ccccc1)n1c(=O)oc2c(-c3ccccc3)cccc21 | > 5 |  |  |
| O=C(NCCCCc1ccc([N+](=O)[O-])cc1)n1c(=O)oc2ccccc21 |  | 312 |  |
| COc1ccc(-c2ccc3c(c2)oc(=O)n3C(=O)NCCCCc2ccccc2)cc1 | 2.2 |  |  |
| O=C(NCCCCc1ccccc1)n1c(=O)oc2cc([N+](=O)[O-])ccc21 |  |  | Stability [2]: Stable |
| O=C(NCCCCc1ccccc1)n1c(=O)oc2ccc(-c3ccccc3)cc21 | 4.93 | 42 | Stability [2]: Stable |
| O=C(c1ccccc1)c1ccc2oc(=O)n(C(=O)NCCCCc3ccccc3)c2c1 |  | 24 |  |
| O=C(NCCCCc1ccc2ccccc2c1)n1c(=O)oc2ccccc21 |  | 71 |  |
| O=C(NCCCCc1ccccc1)n1c(=O)oc2ccc([N+](=O)[O-])cc21 |  |  | Stability [2]: Stable |

| Compound | half-life at 10 µM [1] [h] | IC50 (Acid ceramidase; read-out: IC50) [nM] | also measured |
| --- | --- | --- | --- |
| O=C(NCCCCc1ccccc1)n1c(=O)oc2ccc(Cl)cc21 |  | 15 |  |
| O=C(NCCCCc1ccccc1)n1c(=O)oc2ccc(F)cc21 |  | 12 |  |
| O=C(c1ccc(Cl)cc1)c1ccc2c(c1)oc(=O)n2C(=O)NCCCCc1ccccc1 | 4.57 |  | Stability [2]: Stable |
| O=C(NCCCCc1ccccc1)n1c(=O)oc2cccc(-c3ccccc3)c21 | 0.117 |  |  |
| O=C(NCCCCc1ccccc1)n1c(=O)oc2cc(F)ccc21 |  | 31 |  |
| O=C(NCCOCc1ccccc1)n1c(=O)oc2ccccc21 |  | 649 |  |
| O=C(NCCCCc1ccccc1)n1c(=O)oc2cccc(Br)c21 |  |  | IC50 (Acid ceramidase; hek293): ND(Unstable) |
| O=C(NCCCCc1ccccc1)n1c(=O)oc2ccc(-c3ccc(F)cc3)cc21 | > 5 |  |  |
| O=C(NCCCCc1ccccc1)n1c(=O)oc2cc(Cl)ccc21 | 0.967 |  | inhibition (Mus musculus [4]): inactive; inhibition (Mus musculus [5]): Active; inhibition (Mus musculus [6]): Active; Stability [2]: Stable; inhibition (Mus musculus [7]): Active; inhibition (Mus musculus [8]): Active; inhibition (Mus musculus [9]): Active; inhibition (Mus musculus [10]): Active |
| O=C(NCCCCc1ccccc1)n1c(=O)oc2cc(-c3ccc(F)cc3)ccc21 | > 5 |  |  |
| O=C(NCCCCc1ccccc1)n1c(=O)oc2cc(Br)ccc21 |  |  | t1/2 [1]: 0.4 h; IC50 (Acid ceramidase; hek293, read-out: IC50): 31 nM |
| Cc1cccc2oc(=O)n(C(=O)NCCCCc3ccccc3)c12 |  |  | IC50 (Acid ceramidase; hek293): ND(Unstable) |
| O=C(NCCc1ccccc1)n1c(=O)oc2ccccc21 |  | 121 |  |
| O=C(NCCCCc1ccccc1)n1c(=O)oc2ccccc21 |  |  | t1/2 [1]: 0.75 h |
| O=C(NCCCCc1ccccc1)n1c(=O)oc2cc(-c3ccccc3)ccc21 | > 5 |  |  |
| O=C(NCCCCc1ccccc1)n1c(=O)oc2ccc(C(F)(F)F)cc21 |  | 18 |  |
